Assay results from article PMC6170741 (Investigational new drugs, 2018).

Columns and labels:
[1] = system: patients with solid tumors; test: Phase I safety and tolerability; type: in vivo
[2] = Single dose plasma pharmacokinetics in patients; type: in vivo, human; settings: for Tmax: human, plasma, po, across all doses and regimens
Summary of the method: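 Fasted patients took one oral capsule dose (Cycle 0) before repeat dosing began. Drug was quantified by liquid-liquid extraction and HPLC-MS/MS (range 1–1000 ng/mL; LLOQ 1.00 ng/mL). Non-compartmental analysis gave AUC(0–24) and Cmax, and variability was expressed as CV%.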

[3] = Repeat dose plasma pharmacokinetics in patients; type: in vivo, human
Summary of the method: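 Fasted patients took oral capsules once daily. Steady-state plasma was sampled up to 24 h post-dose on day 8 (10 and 20 mg cohorts), day 15 (40–150 mg cohorts), day 7 (7-on/7-off) or day 22 (t.i.w.). Dose-reduced patients were sampled at the new dose. Drug was measured by liquid-liquid extraction and HPLC-MS/MS (validated 1–1000 ng/mL; LLOQ 1.00 ng/mL). Parameters were derived non-compartmentally.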

[4] = system: patients with solid tumors; test: Clinical activity; type: in vivo, human
[5] = system: blood glucose and insulin levels; test: Pharmacodynamics: insulin after standardized meal, 1,5-anhydroglucitol; type: in vivo, human
AKT1 = settings: read-out: AKT1 Ki*; cited from earlier work
AKT3 = settings: read-out: AKT3 Ki*; cited from earlier work
[6] = any cause, all cohorts, N = 77, CTCAE v3.0
[7] = 75 mg, continuous daily regimen
[8] = repeat dose, 75 mg, continuous daily regimen

Structure (SMILES): Cn1ncc(Cl)c1-c1cc(C(=O)N[C@H](CN)Cc2ccc(F)c(F)c2)oc1Cl [GSK2141795]
- DLTs ([1]; 75 mg qd 7-on/7-off cohort): No DLTs
- DLTs ([1]; 75 mg t.i.w. cohort): No DLTs
- DLTs ([1]; 100 mg qd 7-on/7-off cohort): Two DLTs, grade 3 hyperglycemia and grade 3 rash
- DLTs ([1]; 100 mg qd cohort (exceeded the MTD)): two DLTs, including grade 1 stomatitis that did not resolve, leading to a treatment delay of >14 days, as well as grade 4 hypoglycemia
- DLTs ([1]; 100 mg t.i.w. cohort): No DLTs
- DLTs ([1]; 150 mg qd cohort (exceeded the MTD)): two DLTs of grade 3 hyperglycemia
- maximum tolerated dose (MTD) ([1]; 7-on/7-off schedule): 75 mg
- hyperglycemia, patients ([1]; all cohorts): 22%
- rash, patients ([1]; all cohorts): 22%
- patients with DLTs ([1]; all cohorts, cycle 1): 7 patients
- Abdominal pain, Grade 1 [1, 6]: 13 (17) n (%)
- Abdominal pain, Grade 2 [1, 6]: 4 (5) n (%)
- Abdominal pain, Grade 3 [1, 6]: 3 (4) n (%)
- Abdominal pain, Grade 4 [1, 6]: 0 n (%)
- Abdominal pain, Total [1, 6]: 20 (26) n (%)
- Back pain, Grade 1 [1, 6]: 11 (14) n (%)
- Back pain, Grade 2 [1, 6]: 3 (4) n (%)
- Back pain, Grade 3 [1, 6]: 1 (1) n (%)
- Back pain, Grade 4 [1, 6]: 0 n (%)
- Back pain, Total [1, 6]: 15 (19) n (%)
- Constipation, Grade 1 [1, 6]: 14 (18) n (%)
- Constipation, Grade 2 [1, 6]: 3 (4) n (%)
- Constipation, Grade 3 [1, 6]: 0 n (%)
- Constipation, Grade 4 [1, 6]: 0 n (%)
- Constipation, Total [1, 6]: 17 (22) n (%)
- Cough, Grade 1 [1, 6]: 9 (12) n (%)
- Cough, Grade 2 [1, 6]: 0 n (%)
- Cough, Grade 3 [1, 6]: 0 n (%)
- Cough, Grade 4 [1, 6]: 0 n (%)
- Cough, Total [1, 6]: 9 (12) n (%)
- Decreased appetite, Grade 1 [1, 6]: 23 (30) n (%)
- Decreased appetite, Grade 2 [1, 6]: 6 (8) n (%)
- Decreased appetite, Grade 3 [1, 6]: 0 n (%)
- Decreased appetite, Grade 4 [1, 6]: 1 (1) n (%)
- Decreased appetite, Total [1, 6]: 30 (39) n (%)
- Diarrhea, Grade 1 [1, 6]: 33 (43) n (%)
- Diarrhea, Grade 2 [1, 6]: 13 (17) n (%)
- Diarrhea, Grade 3 [1, 6]: 3 (4) n (%)
- Diarrhea, Grade 4 [1, 6]: 0 n (%)
- Diarrhea, Total [1, 6]: 49 (64) n (%)
- Dizziness, Grade 1 [1, 6]: 12 (16) n (%)
- Dizziness, Grade 2 [1, 6]: 0 n (%)
- Dizziness, Grade 3 [1, 6]: 0 n (%)
- Dizziness, Grade 4 [1, 6]: 0 n (%)
- Dizziness, Total [1, 6]: 12 (16) n (%)
- Dysgeusia, Grade 1 [1, 6]: 7 (9) n (%)
- Dysgeusia, Grade 2 [1, 6]: 1 (1) n (%)
- Dysgeusia, Grade 3 [1, 6]: 0 n (%)
- Dysgeusia, Grade 4 [1, 6]: 0 n (%)
- Dysgeusia, Total [1, 6]: 8 (10) n (%)
- Dyspnea, Grade 1 [1, 6]: 10 (13) n (%)
- Dyspnea, Grade 2 [1, 6]: 3 (4) n (%)
- Dyspnea, Grade 3 [1, 6]: 2 (3) n (%)
- Dyspnea, Grade 4 [1, 6]: 0 n (%)
- Dyspnea, Total [1, 6]: 15 (19) n (%)
- Fatigue, Grade 1 [1, 6]: 21 (27) n (%)
- Fatigue, Grade 2 [1, 6]: 16 (21) n (%)
- Fatigue, Grade 3 [1, 6]: 0 n (%)
- Fatigue, Grade 4 [1, 6]: 1 (1) n (%)
- Fatigue, Total [1, 6]: 38 (49) n (%)
- Headache, Grade 1 [1, 6]: 7 (9) n (%)
- Headache, Grade 2 [1, 6]: 0 n (%)
- Headache, Grade 3 [1, 6]: 1 (1) n (%)
- Headache, Grade 4 [1, 6]: 1 (1) n (%)
- Headache, Total [1, 6]: 9 (12) n (%)
- Hyperglycemia, Grade 1 [1, 6]: 2 (3) n (%)
- Hyperglycemia, Grade 2 [1, 6]: 9 (12) n (%)
- Hyperglycemia, Grade 3 [1, 6]: 5 (6) n (%)
- Hyperglycemia, Grade 4 [1, 6]: 1 (1) n (%)
- Hyperglycemia, Total [1, 6]: 17 (22) n (%)
- Mucosal inflammation, Grade 1 [1, 6]: 7 (9) n (%)
- Mucosal inflammation, Grade 2 [1, 6]: 1 (1) n (%)
- Mucosal inflammation, Grade 3 [1, 6]: 0 n (%)
- Mucosal inflammation, Grade 4 [1, 6]: 0 n (%)
- Mucosal inflammation, Total [1, 6]: 8 (10) n (%)
- Nausea, Grade 1 [1, 6]: 42 (55) n (%)
- Nausea, Grade 2 [1, 6]: 4 (5) n (%)
- Nausea, Grade 3 [1, 6]: 1 (1) n (%)
- Nausea, Grade 4 [1, 6]: 0 n (%)
- Nausea, Total [1, 6]: 47 (61) n (%)
- Peripheral edema, Grade 1 [1, 6]: 9 (12) n (%)
- Peripheral edema, Grade 2 [1, 6]: 0 n (%)
- Peripheral edema, Grade 3 [1, 6]: 0 n (%)
- Peripheral edema, Grade 4 [1, 6]: 0 n (%)
- Peripheral edema, Total [1, 6]: 9 (12) n (%)
- Pyrexia, Grade 1 [1, 6]: 10 (13) n (%)
- Pyrexia, Grade 2 [1, 6]: 2 (3) n (%)
- Pyrexia, Grade 3 [1, 6]: 0 n (%)
- Pyrexia, Grade 4 [1, 6]: 0 n (%)
- Pyrexia, Total [1, 6]: 12 (16) n (%)
- Rash, Grade 1 [1, 6]: 8 (10) n (%)
- Rash, Grade 2 [1, 6]: 8 (10) n (%)
- Rash, Grade 3 [1, 6]: 1 (1) n (%)
- Rash, Grade 4 [1, 6]: 0 n (%)
- Rash, Total [1, 6]: 17 (22) n (%)
- Urinary tract infection, Grade 1 [1, 6]: 6 (8) n (%)
- Urinary tract infection, Grade 2 [1, 6]: 6 (8) n (%)
- Urinary tract infection, Grade 3 [1, 6]: 0 n (%)
- Urinary tract infection, Grade 4 [1, 6]: 0 n (%)
- Urinary tract infection, Total [1, 6]: 12 (16) n (%)
- Vomiting, Grade 1 [1, 6]: 29 (38) n (%)
- Vomiting, Grade 2 [1, 6]: 3 (4) n (%)
- Vomiting, Grade 3 [1, 6]: 1 (1) n (%)
- Vomiting, Grade 4 [1, 6]: 0 n (%)
- Vomiting, Total [1, 6]: 33 (43) n (%)
- Weight decreased, Grade 1 [1, 6]: 12 (16) n (%)
- Weight decreased, Grade 2 [1, 6]: 5 (6) n (%)
- Weight decreased, Grade 3 [1, 6]: 0 n (%)
- Weight decreased, Grade 4 [1, 6]: 0 n (%)
- Weight decreased, Total [1, 6]: 17 (22) n (%)
- dose reductions for diarrhea ([1]; at the RP2D): 2 patients
- dose reductions for rash ([1]; at the RP2D): 3 patients
- grade 3 hyperglycemia ([1]; at the RP2D (75 mg qd), % of patients): 4%
- patients withdrawn as a result of an AE ([1]; of 77 enrolled (17%), at study completion): 13 patients
- recommended phase II dose (RP2D) ([1]; once-daily dosing, oral): 75 mg
- maximum tolerated dose (MTD) ([1]; qd dosing): 75 mg
- mean variability (CV%) in exposure, AUC(0–24) [2, 7]: 37%
- mean variability (CV%) in exposure, Cmax [2, 7]: 62%
- Tmax ([2]; Tmax, majority): 2 to 4 h
- Tmax ([2]; median time to maximal concentration (Tmax)): 3 to 8 h
- time to reach steady-state ([3]; continuous qd dosing): approximately 14 days
- concentration at 24 h ([3]; human, plasma, oral, 20 mg, C24, repeat dose 20 mg once daily (n = 1), day 8): 42.1 ng/mL
- Cmax ([3]; human, plasma, oral, 20 mg, Cmax, repeat dose 20 mg once daily (n = 1), day 8): 90.3 ng/mL
- Tmax ([3]; human, plasma, oral, 20 mg, Tmax, repeat dose 20 mg once daily (n = 1), day 8): 3 h
- Tmax ([3]; human, plasma, oral, median Tmax, repeat dose, generally): 2 to 4 h
- CV% in exposure, AUC(0–24) [3, 8]: 52%
- CV% in exposure, Cmax [3, 8]: 50%
- endometrial cancer patients with stable disease (SD) on therapy for more than 6 months ([4]; 75 mg qd): 4 patients
- prostate cancer patients with stable disease (SD) on therapy for more than 6 months ([4]; 75 mg qd): 3 patients
- partial responses (PRs) ([4]; RP2D 75 mg qd): two partial responses
- patients withdrawn due to disease progression ([4]; of 77 enrolled (68%), at study completion): 52 patients
- insulin levels following a standardized meal, day 15 compared with screening ([5]; 5 patients with matched insulin samples, cycle 1 day 15): Three of the five patients had two-fold greater insulin levels
- association of decreased 1,5-AG with GSK2141795 concentrations ([5]; screening vs steady state, linear regression): this association was not consistent across the study or across tumor types
- Ki (AKT1): 0.066 nM
- Ki (AKT3): 1.5 nM
